Source: ChEMBL document CHEMBL2385076, “Discovery of 2-((1H-benzo[d]imidazol-1-yl)methyl)-4H-pyrido[1,2-a]pyrimidin-4-ones as novel PKM2 activators” (Bioorg Med Chem Lett, 2013)
Calls of active or inactive are those of the source. The calls are words filed in the database; no cut-off is given here.

Key:
[1] = molecular target: Tyrosine-protein kinase ZAP-70 (Homo sapiens) (UniProt P43403); assay: Inhibition of ZAP70 (unknown origin)
[2] = molecular target: Epidermal growth factor receptor (Homo sapiens) (UniProt P00533); assay: Inhibition of EGFR (unknown origin)
Epidermal growth factor receptor (Homo sapiens), sequence (P00533 whole entry): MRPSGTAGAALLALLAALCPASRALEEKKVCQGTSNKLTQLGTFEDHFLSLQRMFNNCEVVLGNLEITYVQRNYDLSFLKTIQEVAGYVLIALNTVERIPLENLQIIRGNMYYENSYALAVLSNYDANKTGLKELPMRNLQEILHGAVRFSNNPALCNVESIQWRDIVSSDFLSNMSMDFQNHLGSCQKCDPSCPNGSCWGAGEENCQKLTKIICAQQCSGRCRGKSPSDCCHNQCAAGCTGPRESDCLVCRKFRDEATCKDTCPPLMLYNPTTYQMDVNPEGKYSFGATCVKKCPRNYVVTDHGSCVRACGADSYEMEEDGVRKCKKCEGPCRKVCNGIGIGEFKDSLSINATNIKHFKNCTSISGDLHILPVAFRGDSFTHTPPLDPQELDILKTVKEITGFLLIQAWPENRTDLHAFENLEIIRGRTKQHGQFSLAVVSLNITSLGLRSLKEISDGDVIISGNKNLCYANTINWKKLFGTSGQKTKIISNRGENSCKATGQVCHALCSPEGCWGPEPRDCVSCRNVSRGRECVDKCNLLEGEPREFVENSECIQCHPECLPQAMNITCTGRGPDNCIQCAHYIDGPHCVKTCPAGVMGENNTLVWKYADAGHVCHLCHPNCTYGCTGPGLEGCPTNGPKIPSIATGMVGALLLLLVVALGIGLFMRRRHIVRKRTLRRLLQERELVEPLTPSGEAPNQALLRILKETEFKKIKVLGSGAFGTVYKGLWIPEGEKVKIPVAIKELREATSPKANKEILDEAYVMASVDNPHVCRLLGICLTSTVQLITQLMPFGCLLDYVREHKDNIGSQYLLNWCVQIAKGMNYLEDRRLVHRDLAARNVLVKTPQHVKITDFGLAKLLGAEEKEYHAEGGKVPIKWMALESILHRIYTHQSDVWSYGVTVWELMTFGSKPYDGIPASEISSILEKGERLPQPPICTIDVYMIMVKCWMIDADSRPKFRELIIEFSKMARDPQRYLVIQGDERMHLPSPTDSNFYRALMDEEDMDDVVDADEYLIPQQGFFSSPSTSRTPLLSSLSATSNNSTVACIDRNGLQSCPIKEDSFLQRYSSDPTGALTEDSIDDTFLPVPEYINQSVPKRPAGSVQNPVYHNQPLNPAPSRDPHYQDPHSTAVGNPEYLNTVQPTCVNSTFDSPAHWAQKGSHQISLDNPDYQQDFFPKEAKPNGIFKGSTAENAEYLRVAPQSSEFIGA

[3] = molecular target: Mu-type opioid receptor (Homo sapiens) (UniProt P35372); assay: Binding affinity to human mu opioid receptor by radioligand binding assay
In short: (§1)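 CEREP panel binding measured by displacement of an agonist radioligand.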

[4] = molecular target: cAMP-dependent protein kinase catalytic subunit alpha (Homo sapiens) (UniProt P17612); assay: Inhibition of PRKACA (unknown origin)
[5] = molecular target: Protein kinase C beta type (Homo sapiens) (UniProt P05771); assay: Inhibition of PRKCB2 (unknown origin)
[6] = molecular target: Beta-2 adrenergic receptor (Homo sapiens) (UniProt P07550); assay: Binding affinity to human beta-2 adrenergic receptor by radioligand binding assay; in short: as §1
Beta-2 adrenergic receptor (Homo sapiens), sequence (P07550 whole entry, looked up): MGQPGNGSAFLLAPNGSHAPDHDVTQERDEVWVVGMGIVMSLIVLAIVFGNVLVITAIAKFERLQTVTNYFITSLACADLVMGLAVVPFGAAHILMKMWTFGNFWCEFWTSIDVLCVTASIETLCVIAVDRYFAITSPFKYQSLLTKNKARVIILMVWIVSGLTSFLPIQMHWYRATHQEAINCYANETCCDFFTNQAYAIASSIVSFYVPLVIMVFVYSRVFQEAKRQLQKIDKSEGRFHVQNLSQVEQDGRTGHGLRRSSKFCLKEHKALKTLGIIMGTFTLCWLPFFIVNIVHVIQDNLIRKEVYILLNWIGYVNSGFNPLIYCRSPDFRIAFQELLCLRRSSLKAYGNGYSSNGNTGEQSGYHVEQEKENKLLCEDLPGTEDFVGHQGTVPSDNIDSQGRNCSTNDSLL

[7] = molecular target: Tyrosine-protein kinase BTK (Homo sapiens) (UniProt Q06187); assay: Inhibition of BTK (unknown origin)
[8] = molecular target: Cannabinoid receptor 1 (Homo sapiens) (UniProt P21554); assay: Binding affinity to cannabinoid CB1 receptor (unknown origin)
[9] = molecular target: CDK2/Cyclin A2 (Homo sapiens) (UniProt P24941+P20248); assay: Inhibition of CDK2/cyclin A (unknown origin); assay type: protein-complex assay
[10] = molecular target: Adrenergic receptor alpha-1 (Homo sapiens) (UniProt P35348+P25100+P35368); assay: Binding affinity to alpha-1 adrenergic receptor (unknown origin) by radioligand binding assay
[11] = molecular target: Vascular endothelial growth factor receptor 2 (Homo sapiens) (UniProt P35968); assay: Inhibition of KDR (unknown origin)
[12] = molecular target: Hepatocyte growth factor receptor (Homo sapiens) (UniProt P08581); assay: Inhibition of cMet (unknown origin)
[13] = molecular target: Serine/threonine-protein kinase 26 (Homo sapiens) (UniProt Q9P289); assay: Inhibition of MST4 (unknown origin)
Serine/threonine-protein kinase 26 (Homo sapiens), sequence (Q9P289 2-416 limits assumed): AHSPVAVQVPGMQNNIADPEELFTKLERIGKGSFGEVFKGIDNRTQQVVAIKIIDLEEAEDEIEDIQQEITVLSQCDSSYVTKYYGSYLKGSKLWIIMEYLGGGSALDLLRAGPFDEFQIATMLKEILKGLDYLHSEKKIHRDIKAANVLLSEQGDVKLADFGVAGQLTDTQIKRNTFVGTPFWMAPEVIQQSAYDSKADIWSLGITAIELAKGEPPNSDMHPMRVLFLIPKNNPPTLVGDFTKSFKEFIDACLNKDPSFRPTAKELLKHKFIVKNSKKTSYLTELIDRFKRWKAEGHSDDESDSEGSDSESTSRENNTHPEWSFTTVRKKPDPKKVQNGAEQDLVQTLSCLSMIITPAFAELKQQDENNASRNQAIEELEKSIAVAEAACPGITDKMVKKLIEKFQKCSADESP

[14] = Intrinsic clearance in human liver microsomes; assay type: ADME, Microsome; settings: read-out: CLH
[15] = molecular target: Sodium-dependent serotonin transporter (Homo sapiens) (UniProt P31645); assay: Binding affinity to human 5-HT transporter by radioligand binding assay
In short: (§2)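 CEREP panel binding measured by displacement of an antagonist radioligand.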

[16] = molecular target: MAP kinase p38 (Homo sapiens) (UniProt O15264+Q15759+Q16539+P53778); assay: Inhibition of p38 (unknown origin); assay type: protein assay
[17] = molecular target: Serine/threonine-protein kinase Chk2 (Homo sapiens) (UniProt O96017); assay: Inhibition of CHEK2 (unknown origin)
Serine/threonine-protein kinase Chk2 (Homo sapiens), sequence (O96017 whole entry): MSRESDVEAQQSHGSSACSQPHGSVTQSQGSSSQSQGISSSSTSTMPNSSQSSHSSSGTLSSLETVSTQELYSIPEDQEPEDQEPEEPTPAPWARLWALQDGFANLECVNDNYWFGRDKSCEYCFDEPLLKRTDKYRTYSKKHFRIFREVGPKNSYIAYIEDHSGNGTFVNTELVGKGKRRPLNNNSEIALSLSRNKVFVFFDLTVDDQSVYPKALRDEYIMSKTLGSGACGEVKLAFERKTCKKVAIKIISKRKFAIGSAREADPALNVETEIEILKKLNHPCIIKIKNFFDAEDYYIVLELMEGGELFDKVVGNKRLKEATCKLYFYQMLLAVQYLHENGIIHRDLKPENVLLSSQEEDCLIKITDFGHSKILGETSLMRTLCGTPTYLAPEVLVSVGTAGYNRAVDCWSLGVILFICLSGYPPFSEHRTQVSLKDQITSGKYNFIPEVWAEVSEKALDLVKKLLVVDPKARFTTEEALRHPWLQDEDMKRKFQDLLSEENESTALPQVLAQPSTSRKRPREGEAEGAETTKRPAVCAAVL

HuH-1 (human) = assay: Antiproliferative activity against human HuH1 cells at 10 uM after 5 days
JHH2 = assay: Antiproliferative activity against human JHH2 cells at 10 uM after 5 days; assay type: functional, cell-based
In short: (§3)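 Cells plated in Optimem-GlutaMax medium and cultured overnight before exposure to 10 µM compound. Viability measured with CytoTox-Glo after 5 days of treatment.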

SNU-449 = assay: Antiproliferative activity against human SNU449 cells at 10 uM after 5 days; assay type: functional, cell-based; in short: as §3
Homo sapiens = organism: Homo sapiens; assay: Binding affinity to L-type calcium channel diltiazem binding site (unknown origin) by radioligand binding assay
[18] = molecular target: Ephrin type-A receptor 2 (Homo sapiens) (UniProt P29317); assay: Inhibition of EPHA2 (unknown origin)
[19] = molecular target: Sodium-dependent dopamine transporter (Homo sapiens) (UniProt Q01959); assay: Binding affinity to human dopamine transporter by radioligand binding assay; in short: as §2
Sodium-dependent dopamine transporter (Homo sapiens), sequence (Q01959 whole entry): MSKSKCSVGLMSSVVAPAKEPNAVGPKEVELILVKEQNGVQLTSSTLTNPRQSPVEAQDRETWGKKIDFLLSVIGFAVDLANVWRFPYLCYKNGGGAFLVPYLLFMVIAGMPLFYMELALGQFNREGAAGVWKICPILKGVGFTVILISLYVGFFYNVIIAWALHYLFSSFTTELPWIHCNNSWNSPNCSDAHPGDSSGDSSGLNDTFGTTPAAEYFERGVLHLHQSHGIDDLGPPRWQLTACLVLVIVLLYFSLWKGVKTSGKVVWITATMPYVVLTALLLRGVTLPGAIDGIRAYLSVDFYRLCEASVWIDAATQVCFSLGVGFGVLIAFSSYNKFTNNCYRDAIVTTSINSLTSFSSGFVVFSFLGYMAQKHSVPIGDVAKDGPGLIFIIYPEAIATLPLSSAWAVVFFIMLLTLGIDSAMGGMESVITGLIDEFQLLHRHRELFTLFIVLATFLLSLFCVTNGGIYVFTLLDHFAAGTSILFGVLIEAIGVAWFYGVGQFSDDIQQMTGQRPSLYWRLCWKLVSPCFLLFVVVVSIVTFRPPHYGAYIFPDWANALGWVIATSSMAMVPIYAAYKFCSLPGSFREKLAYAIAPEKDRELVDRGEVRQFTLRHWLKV

[20] = molecular target: Serine/threonine-protein kinase Sgk1 (Homo sapiens) (UniProt O00141); assay: Inhibition of SGK (unknown origin)
Salmonella typhimurium = assay: Genotoxicity in Salmonella typhimurium by Ames test; assay type: toxicity, organism-based; settings: salmonella enterica subsp. enterica serovar typhimurium
[21] = molecular target: 3-phosphoinositide-dependent protein kinase 1 (Homo sapiens) (UniProt O15530); assay: Inhibition of PDK1 (unknown origin)
[22] = molecular target: Aurora kinase A (Homo sapiens) (UniProt O14965); assay: Inhibition of AURKA (unknown origin)
[23] = molecular target: High affinity nerve growth factor receptor (Homo sapiens) (UniProt P04629); assay: Inhibition of NTRK1 (unknown origin)
[24] = molecular target: Phosphatidylinositol 4-phosphate 3-kinase C2 domain-containing subunit alpha (Homo sapiens) (UniProt O00443); assay: Inhibition of PIK3C2A (unknown origin)
[25] = molecular target: Insulin receptor (Homo sapiens) (UniProt P06213); assay: Inhibition of INSR (unknown origin)
Pyruvate kinase PKM [26] = molecular target: T1, Pyruvate kinase PKM (Homo sapiens, UniProt P14618); assay: Activation of PKM2 in human Huh7 cells assessed as production of pyruvate and ATP by fluorescence assay; assay type: cell-based, Huh-7
In short: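 Huh7 hepatocellular carcinoma cells were treated with compound and lysed, and the lysate was given PEP and ADP. The pyruvate formed was oxidized by pyruvate oxidase, and the fluorescence, proportional to pyruvate, was read as cellular pyruvate kinase activity.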

[27] = molecular target: Tyrosine-protein kinase Lck (Homo sapiens) (UniProt P06239); assay: Inhibition of LCK (unknown origin)
Pyruvate kinase PKM [28] = molecular target: T1, Pyruvate kinase PKM; assay: Activation of PKM2 in human Huh7 cells assessed as formation of enzyme tetramers; assay type: cell-based; settings: Huh-7
Target sequence in this assay (P14618 2-531 limits assumed): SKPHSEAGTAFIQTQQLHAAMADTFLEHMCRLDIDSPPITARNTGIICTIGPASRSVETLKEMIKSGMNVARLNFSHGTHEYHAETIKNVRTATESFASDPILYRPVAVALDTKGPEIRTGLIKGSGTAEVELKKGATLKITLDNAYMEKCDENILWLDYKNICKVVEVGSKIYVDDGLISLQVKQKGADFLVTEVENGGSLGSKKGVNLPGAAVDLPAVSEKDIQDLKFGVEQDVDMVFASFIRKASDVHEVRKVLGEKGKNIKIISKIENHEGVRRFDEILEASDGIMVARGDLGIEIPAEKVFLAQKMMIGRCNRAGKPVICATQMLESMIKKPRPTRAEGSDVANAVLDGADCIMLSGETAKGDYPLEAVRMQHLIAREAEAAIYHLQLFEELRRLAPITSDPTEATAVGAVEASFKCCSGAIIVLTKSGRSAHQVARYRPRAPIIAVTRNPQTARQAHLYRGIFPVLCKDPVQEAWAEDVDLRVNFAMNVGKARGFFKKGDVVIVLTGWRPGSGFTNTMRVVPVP

[29] = molecular target: Angiopoietin-1 receptor (Homo sapiens) (UniProt Q02763); assay: Inhibition of Tie2 (unknown origin)
Pyruvate kinase PKM [30] = molecular target: T1, Pyruvate kinase PKM; assay: Activation of PKM2 in human Snu182 cells assessed as extracellular acidification rate at 10 uM after 18 hrs; assay type: cell-based
In short: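 Snu182 cells seeded at 12k/well in RPMI with 10% FBS and 2 mM glutamine, cultured overnight, then given 10 µM compound for 18 h at 37°C, 5% CO2. Medium switched to XF DMEM with 5 mM glucose plus 10 µM compound; OCR and ECAR measured on a Seahorse XF96 analyzer.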
Target sequence in this assay (P14618 2-531 limits assumed): as above

[31] = molecular target: Muscarinic acetylcholine receptor M1 (Homo sapiens) (UniProt P11229); assay: Binding affinity to human muscarinic M1 receptor by radioligand binding assay; in short: as §2
[32] = molecular target: Proto-oncogene tyrosine-protein kinase Src (Homo sapiens) (UniProt P12931); assay: Inhibition of SRC (unknown origin)
[33] = molecular target: Glycogen synthase kinase-3 beta (Homo sapiens) (UniProt P49841); assay: Inhibition of GSK3B (unknown origin)
[34] = molecular target: Tyrosine-protein kinase ABL1 (Homo sapiens) (UniProt P00519); assay: Inhibition of ABL1 (unknown origin)
Tyrosine-protein kinase ABL1 (Homo sapiens), sequence (P00519 whole entry): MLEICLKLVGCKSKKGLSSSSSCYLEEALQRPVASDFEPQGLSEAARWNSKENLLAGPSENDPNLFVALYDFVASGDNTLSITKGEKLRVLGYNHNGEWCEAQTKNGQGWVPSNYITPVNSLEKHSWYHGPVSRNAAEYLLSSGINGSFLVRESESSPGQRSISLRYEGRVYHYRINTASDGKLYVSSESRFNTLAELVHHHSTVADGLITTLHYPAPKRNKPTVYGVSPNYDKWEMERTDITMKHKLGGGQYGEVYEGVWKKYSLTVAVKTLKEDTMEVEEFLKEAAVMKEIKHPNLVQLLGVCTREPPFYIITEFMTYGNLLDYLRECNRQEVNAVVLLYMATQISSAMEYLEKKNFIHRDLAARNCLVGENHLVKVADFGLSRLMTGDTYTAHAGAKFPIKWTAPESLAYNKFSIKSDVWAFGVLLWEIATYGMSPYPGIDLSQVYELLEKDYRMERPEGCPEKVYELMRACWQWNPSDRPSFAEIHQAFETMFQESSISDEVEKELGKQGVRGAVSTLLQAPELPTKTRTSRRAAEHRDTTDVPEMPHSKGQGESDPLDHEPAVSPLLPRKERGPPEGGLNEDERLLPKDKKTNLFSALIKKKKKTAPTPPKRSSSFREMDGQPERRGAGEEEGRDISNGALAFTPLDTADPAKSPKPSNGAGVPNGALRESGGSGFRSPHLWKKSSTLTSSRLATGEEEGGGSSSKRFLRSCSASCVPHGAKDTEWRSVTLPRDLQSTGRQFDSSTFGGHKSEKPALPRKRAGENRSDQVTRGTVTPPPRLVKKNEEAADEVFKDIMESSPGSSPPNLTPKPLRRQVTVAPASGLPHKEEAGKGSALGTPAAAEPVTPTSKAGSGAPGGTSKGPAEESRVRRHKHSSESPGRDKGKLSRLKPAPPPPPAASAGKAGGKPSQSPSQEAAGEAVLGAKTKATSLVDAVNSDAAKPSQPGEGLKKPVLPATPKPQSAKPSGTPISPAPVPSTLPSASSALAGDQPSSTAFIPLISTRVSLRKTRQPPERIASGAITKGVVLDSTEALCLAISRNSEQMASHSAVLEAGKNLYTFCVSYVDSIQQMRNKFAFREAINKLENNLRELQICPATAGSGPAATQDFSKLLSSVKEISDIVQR

[35] = molecular target: Serine/threonine-protein kinase 3 (Homo sapiens) (UniProt Q13188); assay: Inhibition of STK3 (unknown origin)
[36] = molecular target: Fibroblast growth factor receptor 1 (Homo sapiens) (UniProt P11362); assay: Inhibition of FGFR1 (unknown origin)
[37] = molecular target: Mitogen-activated protein kinase kinase kinase kinase 4 (Homo sapiens) (UniProt O95819); assay: Inhibition of MAP4K4 (unknown origin)
[38] = molecular target: Serine/threonine-protein kinase mTOR (Homo sapiens) (UniProt P42345); assay: Inhibition of mTOR (unknown origin)
[39] = molecular target: Histamine H1 receptor (Homo sapiens) (UniProt P35367); assay: Binding affinity to human histamine H1 receptor by radioligand binding assay; in short: as §2

- inhibition [1]: inactive
- inhibition [2]: inactive
- Activity [3]: inactive
- inhibition [4]: inactive
- inhibition [5]: inactive
- Activity [6]: inactive
- inhibition [7]: inactive
- Activity [8]: inactive
- inhibition [9]: inactive
- Activity [10]: inactive
- inhibition [11]: inactive
- inhibition [12]: inactive
- inhibition [13]: inactive
- microsomal CLint [14]: < 8 µL/min/mg
- Activity [15]: inactive
- inhibition [16]: inactive
- inhibition [17]: inactive
- Activity (Homo sapiens): inactive
- inhibition [18]: inactive
- Activity [19]: inactive
- inhibition [20]: inactive
- inhibition [21]: inactive
- inhibition [22]: inactive
- inhibition [23]: inactive
- inhibition [24]: inactive
- inhibition [25]: inactive
- EC50 (Pyruvate kinase PKM [26]): 70 nM
- inhibition [27]: inactive
- Activity (Pyruvate kinase PKM [28]): Active
- inhibition [29]: inactive
- Activity (Pyruvate kinase PKM [30]): 109%
- Activity [31]: inactive
- inhibition [32]: inactive
- inhibition [33]: inactive
- inhibition [34]: inactive
- inhibition [35]: inactive
- inhibition [36]: inactive
- inhibition [37]: inactive
- inhibition [38]: inactive
- Activity [39]: inactive
SMILES: Cc1cccc2nc(Cn3cnc4ccccc43)cc(=O)n12
- Activity (HuH-1 (human)): inactive
- Activity (JHH2): inactive
- Activity (SNU-449): inactive
- Activity (Salmonella typhimurium): Non-toxic
